Active and inactive are the calls of the source.
Assays:
DNA topoisomerase 2-beta = DNA topoisomerase 2-beta (Homo sapiens, UniProt Q02880); experiment: Inhibition of human topoisomerase IIB-mediated DNA fragmentation
MCF7 = experiment: Growth inhibition of human MCF7 cells at 100 ug/ml measured after 48 hrs by SRB assay relative to control; type: functional; settings: dose 100.0 µg/ml, pooled result: one value given for 15 cell lines, strains, targets or settings
Summary of the method: (§1)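 SRB screen on fifteen human cancer lines. Cells seeded at 3×10^3 per well and left 24 h to attach. A single concentration of 100 µg/mL was tested in triplicate wells for 48 h, with 1% v/v DMSO as vehicle control. Cells fixed in 20% TCA, stained with 0.4% SRB and read at 570 nm. Survival fraction = OD treated/OD control.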

HCT-116 = experiment: Growth inhibition of human HCT-116 cells at 100 ug/ml measured after 48 hrs by SRB assay relative to control; type: functional; settings: dose 100.0 µg/ml, pooled result: one value given for 15 cell lines, strains, targets or settings; summary of the method: as §1
FaDu = experiment: Growth inhibition of human FaDu cells at 100 ug/ml measured after 48 hrs by SRB assay relative to control; type: functional; settings: dose 100.0 µg/ml, pooled result: one value given for 15 cell lines, strains, targets or settings; summary of the method: as §1
A-375 = experiment: Growth inhibition of human A-375 cells at 100 ug/ml measured after 48 hrs by SRB assay relative to control; type: functional; settings: dose 100.0 µg/ml, pooled result: one value given for 15 cell lines, strains, targets or settings; summary of the method: as §1
HN = experiment: Growth inhibition of human HN cells at 100 ug/ml measured after 48 hrs by SRB assay relative to control; type: functional; settings: dose 100.0 µg/ml, pooled result: one value given for 15 cell lines, strains, targets or settings; summary of the method: as §1
Caco-2 = experiment: Growth inhibition of human Caco-2 cells at 100 ug/ml measured after 48 hrs by SRB assay relative to control; type: functional; settings: dose 100.0 µg/ml, pooled result: one value given for 15 cell lines, strains, targets or settings; summary of the method: as §1
HepG2 = experiment: Growth inhibition of human HepG2 cells at 100 ug/ml measured after 48 hrs by SRB assay relative to control; type: functional; settings: dose 100.0 µg/ml, pooled result: one value given for 15 cell lines, strains, targets or settings; summary of the method: as §1
MDA-MB-468 = experiment: Growth inhibition of human MDA-MB-468 cells at 100 ug/ml measured after 48 hrs by SRB assay relative to control; type: functional; settings: dose 100.0 µg/ml, pooled result: one value given for 15 cell lines, strains, targets or settings; summary of the method: as §1
PC-3 = experiment: Growth inhibition of human PC-3 cells at 100 ug/ml measured after 48 hrs by SRB assay relative to control; type: functional; settings: dose 100.0 µg/ml, pooled result: one value given for 15 cell lines, strains, targets or settings; summary of the method: as §1
HeLa = experiment: Growth inhibition of human HeLa cells at 100 ug/ml measured after 48 hrs by SRB assay relative to control; type: functional; settings: dose 100.0 µg/ml, pooled result: one value given for 15 cell lines, strains, targets or settings; summary of the method: as §1
A-431 = experiment: Growth inhibition of human A-431 cells at 100 ug/ml measured after 48 hrs by SRB assay relative to control; type: functional; settings: dose 100.0 µg/ml, pooled result: one value given for 15 cell lines, strains, targets or settings; summary of the method: as §1
HNO 97 cell line = experiment: Growth inhibition of human HNO 97 cells at 100 ug/ml measured after 48 hrs by SRB assay relative to control; type: functional; settings: dose 100.0 µg/ml, pooled result: one value given for 15 cell lines, strains, targets or settings; summary of the method: as §1
NCI-H1299 = experiment: Growth inhibition of human NCI-H1299 cells at 100 ug/ml measured after 48 hrs by SRB assay relative to control; type: functional; settings: dose 100.0 µg/ml, pooled result: one value given for 15 cell lines, strains, targets or settings; summary of the method: as §1
HEp-2 = experiment: Growth inhibition of human HEp-2 cells at 100 ug/ml measured after 48 hrs by SRB assay relative to control; type: functional; settings: dose 100.0 µg/ml, pooled result: one value given for 15 cell lines, strains, targets or settings; summary of the method: as §1
A549 = experiment: Growth inhibition of human A549 cells at 100 ug/ml measured after 48 hrs by SRB assay relative to control; type: functional; settings: dose 100.0 µg/ml, pooled result: one value given for 15 cell lines, strains, targets or settings; summary of the method: as §1

Chain of DNA topoisomerase 2-beta (Q02880 whole entry, the tested form may be a part): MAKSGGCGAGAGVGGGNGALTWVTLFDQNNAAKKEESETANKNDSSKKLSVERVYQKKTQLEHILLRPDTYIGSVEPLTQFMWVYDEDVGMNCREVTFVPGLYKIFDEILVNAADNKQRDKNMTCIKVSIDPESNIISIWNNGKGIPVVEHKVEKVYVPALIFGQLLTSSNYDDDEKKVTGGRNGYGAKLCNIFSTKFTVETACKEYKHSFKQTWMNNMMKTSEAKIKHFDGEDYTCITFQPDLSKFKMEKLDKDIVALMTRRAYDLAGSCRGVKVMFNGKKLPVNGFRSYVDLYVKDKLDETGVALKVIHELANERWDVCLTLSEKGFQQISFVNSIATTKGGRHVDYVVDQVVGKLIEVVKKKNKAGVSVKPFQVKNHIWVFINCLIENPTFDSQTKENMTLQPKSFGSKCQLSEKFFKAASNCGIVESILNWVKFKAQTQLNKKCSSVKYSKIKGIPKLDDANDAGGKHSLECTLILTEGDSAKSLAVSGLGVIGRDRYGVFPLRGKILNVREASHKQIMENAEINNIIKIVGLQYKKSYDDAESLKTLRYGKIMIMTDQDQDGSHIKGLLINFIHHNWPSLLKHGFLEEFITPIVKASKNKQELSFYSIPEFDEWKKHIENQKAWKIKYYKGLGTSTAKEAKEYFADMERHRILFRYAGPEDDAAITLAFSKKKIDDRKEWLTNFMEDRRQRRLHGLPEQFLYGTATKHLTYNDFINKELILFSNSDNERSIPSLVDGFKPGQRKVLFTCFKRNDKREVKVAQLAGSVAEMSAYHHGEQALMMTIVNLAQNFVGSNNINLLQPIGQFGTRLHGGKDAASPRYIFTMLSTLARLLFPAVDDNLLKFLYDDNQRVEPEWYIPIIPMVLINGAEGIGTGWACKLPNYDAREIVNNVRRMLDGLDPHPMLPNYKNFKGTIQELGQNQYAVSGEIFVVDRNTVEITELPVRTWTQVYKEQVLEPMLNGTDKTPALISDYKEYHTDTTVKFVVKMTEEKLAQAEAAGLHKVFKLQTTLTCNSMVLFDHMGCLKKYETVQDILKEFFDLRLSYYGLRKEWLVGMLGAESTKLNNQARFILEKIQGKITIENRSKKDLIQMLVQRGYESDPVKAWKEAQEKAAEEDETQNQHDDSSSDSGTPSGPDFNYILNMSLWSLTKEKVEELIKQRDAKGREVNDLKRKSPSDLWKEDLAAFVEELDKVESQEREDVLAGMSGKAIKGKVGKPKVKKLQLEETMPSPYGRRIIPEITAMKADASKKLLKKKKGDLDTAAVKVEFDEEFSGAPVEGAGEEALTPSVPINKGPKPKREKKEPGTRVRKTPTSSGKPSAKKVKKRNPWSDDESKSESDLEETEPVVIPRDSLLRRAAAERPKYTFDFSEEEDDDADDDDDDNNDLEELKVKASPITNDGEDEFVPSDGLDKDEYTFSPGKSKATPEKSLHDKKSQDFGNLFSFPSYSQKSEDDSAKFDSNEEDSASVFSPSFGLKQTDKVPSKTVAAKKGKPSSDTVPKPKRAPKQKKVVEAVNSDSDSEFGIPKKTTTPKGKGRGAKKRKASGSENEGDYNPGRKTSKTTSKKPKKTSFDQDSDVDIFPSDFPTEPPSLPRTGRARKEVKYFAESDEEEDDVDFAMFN

COc1cc([C@@H]2c3cc4c(cc3[C@@H](O[C@@H]3O[C@@H]5CO[C@@H](C)O[C@H]5[C@H](O)[C@H]3O)[C@H]3COC(=O)[C@H]23)OCO4)cc(OC)c1O
active: inhibition (DNA topoisomerase 2-beta)

CC(=O)N1C(=O)c2c(Br)c(Br)c(Br)c(Br)c2C1=O
active: growth inhibition (GI) (MCF7) | growth inhibition (GI) (HCT-116) | growth inhibition (GI) (FaDu) | growth inhibition (GI) (A-375) | growth inhibition (GI) (HN) | growth inhibition (GI) (Caco-2) | growth inhibition (GI) (HepG2) | growth inhibition (GI) (MDA-MB-468) | growth inhibition (GI) (PC-3) | growth inhibition (GI) (HeLa) | growth inhibition (GI) (A-431) | growth inhibition (GI) (HNO 97 cell line) | growth inhibition (GI) (NCI-H1299) | growth inhibition (GI) (HEp-2) | growth inhibition (GI) (A549)

O=C1c2c(Br)c(Br)c(Br)c(Br)c2C(=O)N1c1ccc([Se][Se]c2ccc(N3C(=O)c4c(Br)c(Br)c(Br)c(Br)c4C3=O)cc2)cc1
active: growth inhibition (GI) (MCF7) | growth inhibition (GI) (HCT-116) | growth inhibition (GI) (FaDu) | growth inhibition (GI) (A-375) | growth inhibition (GI) (HN) | growth inhibition (GI) (Caco-2) | growth inhibition (GI) (HepG2) | growth inhibition (GI) (MDA-MB-468) | growth inhibition (GI) (PC-3) | growth inhibition (GI) (HeLa) | growth inhibition (GI) (A-431) | growth inhibition (GI) (HNO 97 cell line) | growth inhibition (GI) (NCI-H1299) | growth inhibition (GI) (HEp-2) | growth inhibition (GI) (A549)

CC(=O)N(NC(=S)NN1C(=O)c2c(Br)c(Br)c(Br)c(Br)c2C1=O)C(C)=O
active: growth inhibition (GI) (MCF7) | growth inhibition (GI) (HCT-116) | growth inhibition (GI) (FaDu) | growth inhibition (GI) (A-375) | growth inhibition (GI) (HN) | growth inhibition (GI) (Caco-2) | growth inhibition (GI) (HepG2) | growth inhibition (GI) (MDA-MB-468) | growth inhibition (GI) (PC-3) | growth inhibition (GI) (HeLa) | growth inhibition (GI) (A-431) | growth inhibition (GI) (HNO 97 cell line) | growth inhibition (GI) (NCI-H1299) | growth inhibition (GI) (HEp-2) | growth inhibition (GI) (A549)

O=C1CCC(N2C(=O)c3c(Br)c(Br)c(Br)c(Br)c3C2=O)C(=O)O1 (stereo unspecified)
active: growth inhibition (GI) (MCF7) Active; Weak Inhibition Observed | growth inhibition (GI) (HCT-116) Active; Weak Inhibition Observed | growth inhibition (GI) (FaDu) Active; Weak Inhibition Observed | growth inhibition (GI) (A-375) Active; Weak Inhibition Observed | growth inhibition (GI) (HN) Active; Weak Inhibition Observed | growth inhibition (GI) (Caco-2) Active; Weak Inhibition Observed | growth inhibition (GI) (HepG2) Active; Weak Inhibition Observed | growth inhibition (GI) (MDA-MB-468) Active; Weak Inhibition Observed | growth inhibition (GI) (PC-3) Active; Weak Inhibition Observed | growth inhibition (GI) (HeLa) Active; Weak Inhibition Observed | growth inhibition (GI) (A-431) Active; Weak Inhibition Observed | growth inhibition (GI) (HNO 97 cell line) Active; Weak Inhibition Observed | growth inhibition (GI) (NCI-H1299) Active; Weak Inhibition Observed | growth inhibition (GI) (HEp-2) Active; Weak Inhibition Observed | growth inhibition (GI) (A549) Active; Weak Inhibition Observed

CC(=O)NC(=S)NN1C(=O)c2c(Br)c(Br)c(Br)c(Br)c2C1=O
active: growth inhibition (GI) (MCF7) | growth inhibition (GI) (HCT-116) | growth inhibition (GI) (FaDu) | growth inhibition (GI) (A-375) | growth inhibition (GI) (HN) | growth inhibition (GI) (Caco-2) | growth inhibition (GI) (HepG2) | growth inhibition (GI) (MDA-MB-468) | growth inhibition (GI) (PC-3) | growth inhibition (GI) (HeLa) | growth inhibition (GI) (A-431) | growth inhibition (GI) (HNO 97 cell line) | growth inhibition (GI) (NCI-H1299) | growth inhibition (GI) (HEp-2) | growth inhibition (GI) (A549)

Reference: ChEMBL document CHEMBL6177935, “Design and synthesis of novel multi-target tetrabromophthalimides as CBS and Topo-II inhibitors and DNA intercalators” (RSC Med Chem, 2024)
